This note sets out measurements from ChEMBL document CHEMBL2417388, “Design and synthesis of (4E)-4-(4-substitutedbenzylideneamino)-3-substituted-2,3-dihydro-2-thioxothiazole-5-carbonitrile as novel A2A receptor antagonists” (Bioorg Med Chem, 2013).

Experiment [1] relates to HEK293. Description: Selectivity ratio of Ki for human A1 receptor expressed in HEK293 cell membranes to Ki for human A2A receptor expressed in HEK293 cell membranes. The class given is cell-based.
The target of experiment [2] is T1, Adenosine receptor A1 (Homo sapiens, UniProt P30542).
T1 sequence (P30542 whole entry): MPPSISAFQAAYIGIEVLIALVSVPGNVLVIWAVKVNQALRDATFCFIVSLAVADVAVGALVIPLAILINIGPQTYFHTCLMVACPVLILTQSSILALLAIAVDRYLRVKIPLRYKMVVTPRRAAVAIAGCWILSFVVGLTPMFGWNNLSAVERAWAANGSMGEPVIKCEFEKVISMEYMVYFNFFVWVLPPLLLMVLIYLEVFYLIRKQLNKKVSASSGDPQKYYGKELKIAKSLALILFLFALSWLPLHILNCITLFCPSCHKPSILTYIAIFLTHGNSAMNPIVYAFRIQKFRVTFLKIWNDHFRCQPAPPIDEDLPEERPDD
Description: Displacement of [3H]DPCPX from human A1 receptor expressed in HEK293 cell membranes after 60 mins by scintillation counting. On the technique in general: Displacement assays read how much labelled ligand stays bound in the presence of the test substance.

Experiment [3] has as its target Adenosine receptor A2a (Homo sapiens, UniProt P29274). Description: Displacement of [3H]ZM241385 from human A2A receptor expressed in HEK293 cell membranes after 60 mins by scintillation counting.
Experiment [4] concerns Mus musculus. Description: Inhibition of haloperidol-induced catalepsy in Swiss albino mouse at 10 mg/kg, ip administered 30 mins prior haloperidol challenge measured after 120 mins. The class given is functional, organism-based. Also on record: dose 10 mg/kg. In outline:
(§1)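 Adult male Swiss albino mice (4–6 weeks, 20–30 g), four per group. Compound given ip at 5–20 mg/kg, with 1% acacia in saline as vehicle control. […] Catalepsy scored over time up to 120 min. Mean ± SEM, n = 4, one-way ANOVA and Kruskal–Wallis test.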

Experiment [5] deals with Mus musculus. The experiment in a line: Inhibition of haloperidol-induced catalepsy in Swiss albino mouse at 5 to 20 mg/kg, ip administered 30 mins prior haloperidol challenge measured after 120 mins. It counts as functional, organism-based. In outline: as §1

Active and inactive are the calls of the source. The rule behind the calls is not given here.

Adenosine receptor A2a, sequence (P29274 whole entry): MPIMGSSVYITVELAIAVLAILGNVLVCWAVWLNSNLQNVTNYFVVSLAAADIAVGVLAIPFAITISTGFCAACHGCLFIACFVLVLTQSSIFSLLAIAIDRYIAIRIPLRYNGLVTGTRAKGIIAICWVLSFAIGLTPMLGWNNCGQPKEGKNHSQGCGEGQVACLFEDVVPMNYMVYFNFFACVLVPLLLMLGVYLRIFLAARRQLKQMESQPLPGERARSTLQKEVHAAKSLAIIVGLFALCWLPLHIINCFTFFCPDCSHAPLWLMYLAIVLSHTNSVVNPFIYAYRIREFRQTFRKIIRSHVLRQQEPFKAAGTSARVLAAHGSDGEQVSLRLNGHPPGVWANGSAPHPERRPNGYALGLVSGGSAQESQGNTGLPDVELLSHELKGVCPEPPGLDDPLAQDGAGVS

`CCCn1c(/N=C/c2ccc(F)cc2)c(C#N)sc1=S`: in experiment [1], the Ratio Ki was 3390.

For the compound `CCCCn1c(/N=C/c2ccc(Cl)cc2)c(C#N)sc1=S`, the Ratio Ki in experiment [1] was found to be 2570.

Regarding `N#Cc1sc(=S)n(-c2ccccc2)c1/N=C/c1ccc(Cl)cc1`, the Ratio Ki in experiment [1] came to 2950.

As a reminder, the Ki is the dissociation constant of the complex between target and ligand, obtained from inhibition or displacement. A higher Ki goes with lower affinity. Regarding `CCCCn1c(/N=C/c2ccc(F)cc2)c(C#N)sc1=S`, in experiment [1], the Ratio Ki was determined as 619. Also, the Ki stood at 16.7 nM in experiment [2] and 0.027 nM in experiment [3].

Take `N#Cc1sc(=S)n(CCc2ccccc2)c1/N=C/c1ccc(F)cc1`: in experiment [1], the Ratio Ki turned out to be 337. In addition, the Ki came out at 889 nM in experiment [2] and 2.64 nM in experiment [3].

Regarding `CCn1c(/N=C/c2ccc(Cl)cc2)c(C#N)sc1=S`, the Ratio Ki in experiment [1] turned out to be 13.8. Also, the values for the Ki in experiment [2] and in experiment [3] were 19.8 nM and 1.44 nM, respectively.

As for `CCCn1c(/N=C/c2ccc(Br)cc2)c(C#N)sc1=S`, the Ratio Ki in experiment [1] turned out to be 337. In addition, the Ki was found to be 607 nM in experiment [2] and 1.8 nM in experiment [3].

As for `CCCn1c(/N=C/c2ccc(Cl)cc2)c(C#N)sc1=S`, in experiment [1], the Ratio Ki turned out to be 0.042.

As to `Nc1nc2c(cnn2CCc2ccccc2)c2nc(-c3ccco3)nn12`, the inhibition result in experiment [4] and in experiment [5] was “Active” throughout.

Turning to `CCn1c(/N=C/c2ccc(Br)cc2)c(C#N)sc1=S`, the Ratio Ki in experiment [1] amounted to 0.074. Further, the affinity in experiment [2], expressed as Ki, was 0.00074 nM.

Take `N#Cc1sc(=S)n(CCc2ccccc2)c1/N=C/c1ccc(Br)cc1`: the Ratio Ki in experiment [1] came to 3.73. Moreover, the results for the Ki in experiment [2] and in experiment [3] were 0.25 nM and 0.067 nM, respectively.

In the case of `N#Cc1sc(=S)n(-c2ccccc2)c1/N=C/c1ccc(Br)cc1`, the inhibition result in experiment [4] and in experiment [5] was “Active” throughout.

Turning to `CCCCn1c(/N=C/c2ccc(Br)cc2)c(C#N)sc1=S`, in experiment [1], the Ratio Ki amounted to 0.013.

Turning to `CCn1c(/N=C/c2ccc(F)cc2)c(C#N)sc1=S`, the Ratio Ki in experiment [1] came out at 5.3e-05. Also, in experiment [2], the Ki was 0.00059 nM.

For `N#Cc1sc(=S)n(-c2ccccc2)c1/N=C/c1ccc(F)cc1`, the Ratio Ki in experiment [1] is 0.13. The Ki in experiment [2] is 0.00063 nM; in experiment [3] it was 0.0047 nM.
